Compound activity deposited in PubChem by NMMLSC.
MEKK2mut PB1 HTS: MEK5 binding signal on mutant MEKK2 PB1, primary screen, biochemical, multiplex bead flow cytometry, Alexa488-MEK5 | Alexa488-MEK5 binding to MEKK2 mutant | percent response, % at 10 µM | actives 0.35% (n = 290,000) | AID 1530, 2009; in the data active = percent response above about 24%, passing the limit was not always enough
ABCB1 inh: ABCB1 efflux pump inhibitors, primary screen, cell-based, multiplex, flow cytometry, ABCG2 counter-screen | CCRF-Adr cells, JC-1 efflux | actives 0.067% (n = 190,000) | inhibition, % at 6.6 µM | ATP-dependent translocase ABCB1 (Homo sapiens), P08183 | AID 1326, 2008; in the data active = inhibition above about 40%;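 note: 0% = vehicle and 100% = reference inhibitor; higher value means more JC-1 retained so stronger ABCB1 efflux block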
MEKK2wt PB1 HTS: modulators of MEK5 binding to wildtype MEKK2, primary screen, biochemical, multiplex bead flow cytometry, Alexa488-MEK5; Alexa488-MEK5 binding to MEKK2 WT; actives lie on both sides; AID 1531, 2009; actives 1.1% (n = 290,000); binding response (% of control), % at 10 µM; in the data active = binding response below about 67% or above about 130%
MEKK3 PB1 HTS: modulators of MEKK3-MEK5 PB1 binding, primary screen, biochemical, wildtype MEKK3, multiplex bead flow cytometry, Alexa488-MEK5 | actives 1.4% (n = 290,000) | binding response (% of control), % at 10 µM | Mitogen-activated protein kinase kinase kinase 3 (Homo sapiens), Q99759 | bead-based flow cytometry, Alexa488-MEK5 binding to MEKK3; actives lie on both sides; 0 = blocked by unlabeled MEK5, 100 = vehicle | AID 1529, 2009;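 active = binding response more than 3 SD above or below the average of its plate-row segment, actives on both sides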;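 note: Alexa488 bead fluorescence after subtracting the streptavidin-only scavenger bead signal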
Efflux pump inh: inhibitors of Candida efflux pumps in yeast, primary screen, S. cerevisiae, Nile Red, multiplex; inhibition, % at 10 µM; AID 485275, 2010; actives 0.44% (n = 330,000); S. cerevisiae Candida pump triplex;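 active = plate passing quality check with inhibition over a set limit, or well fluorescence over plate mean plus 4 SD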;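 note: Nile Red retained in pooled yeast measured as flow cytometry median fluorescence; 0% = buffer negative control and 100% = Enniatin B positive control; higher means more Nile Red kept so more efflux inhibition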
ABCG2 inh: ABCG2 efflux pump inhibitors, primary screen, multiplex with ABCB1, IgMXP3 cells, flow cytometry | JC-1 efflux | inhibition, % at 6.6 µM | Broad substrate specificity ATP-binding cassette transporter ABCG2 (Homo sapiens), Q9UNQ0 | actives 0.1% (n = 190,000) | AID 1325, 2008;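 active = inhibition above 80%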;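 note: 0% = DMSO and 100% = nicardipine control wells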
Target sequence (Q9UNQ0 whole entry, looked up): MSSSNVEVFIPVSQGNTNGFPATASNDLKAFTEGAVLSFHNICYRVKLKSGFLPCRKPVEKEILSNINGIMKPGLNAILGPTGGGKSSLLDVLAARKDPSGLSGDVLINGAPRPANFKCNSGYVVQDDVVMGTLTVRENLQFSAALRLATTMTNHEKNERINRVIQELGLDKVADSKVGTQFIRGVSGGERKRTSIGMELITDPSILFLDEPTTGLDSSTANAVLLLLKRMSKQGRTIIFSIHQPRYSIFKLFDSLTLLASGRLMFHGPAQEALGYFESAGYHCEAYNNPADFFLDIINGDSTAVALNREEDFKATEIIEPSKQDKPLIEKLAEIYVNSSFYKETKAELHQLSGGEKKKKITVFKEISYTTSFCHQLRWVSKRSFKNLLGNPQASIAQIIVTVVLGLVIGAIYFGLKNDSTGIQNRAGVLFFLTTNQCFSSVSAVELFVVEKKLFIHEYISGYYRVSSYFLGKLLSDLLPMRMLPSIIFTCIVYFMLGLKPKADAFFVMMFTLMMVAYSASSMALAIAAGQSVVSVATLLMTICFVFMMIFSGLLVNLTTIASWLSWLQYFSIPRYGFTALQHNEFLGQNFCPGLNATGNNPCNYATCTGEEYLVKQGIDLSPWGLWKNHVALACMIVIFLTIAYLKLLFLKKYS
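Test system: IgMXP3 cells (ABCG2) mixed with DDAO far-red-labelled CCRF-Adr cells (ABCB1). Reagent: JC-1 transporter substrate. Compound dosing: single test compound dose, 6.6 µM final. Times: 10 min compound exposure, 25 °C. Detection: flow cytometry of retained JC-1 fluorescence. Read-out basis: efflux inhibition in percent versus controls. Controls: nicardipine and DMSO wells.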
ABCB1 single pt: ABCB1 efflux pump inhibitors, confirmation, cell-based, single point, ABCG2 counter-screen | shares compounds with ABCG2 inh | CCRF-Adr cells, JC-1 efflux, flow cytometry | inhibition, % at 6.6 µM | actives 7% (n = 270) | AID 1451, 2008;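 active = inhibition of pump activity above 50%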;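 note: 0% = DMSO and 100% = nicardipine full pump inhibition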
ABCG2 confirm: ABCG2 efflux pump inhibitors, confirmation, single point, IgMXP3 cells, ABCB1 counter-screen paired; actives 6% (n = 270); JC-1 efflux, flow cytometry; shares compounds with ABCG2 inh; inhibition, % at 6.6 µM;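 active = inhibition above 50%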;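 note: 0% = DMSO wells and 100% = nicardipine pump inhibitor wells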
IgMXP3 autofluor: compound autofluorescence in ABCG2-expressing IgMXP3 cells, confirmation, artefact control for ABC transporter inhibitor project, cell-based, 488/530 nm, flow cytometry; compound autofluorescence 488/530 nm; stronger effect = higher value; shares compounds with ABCG2 inh; AID 1480, 2009; actives 30% (n = 270); fluorescence at 6.6 µM;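 active = fluorescence in ABCG2-expressing cells above the plate's control-well mean plus 3 SD, cut at about 15 in these data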;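 note: median cell fluorescence with compound minus that of DMSO-treated control cells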
CCRF autofluor: compound autofluorescence in ABCB1-expressing CCRF-Adr cells, confirmation, artefact control for ABC transporter inhibitor project, cell-based, 488/530 nm, flow cytometry; shares compounds with ABCG2 inh; compound autofluorescence 488/530 nm; stronger effect = higher value; fluorescence at 6.6 µM; actives 30% (n = 270); AID 1483, 2009;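 active = fluorescence beyond the plate control mean plus 3 SD, with a fluorescence-to-maximum score over 2, cut at about 25 in these data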
Active calls of the source: *. Hits are enriched below; roughly 2.5% of the tested compounds scored in any of these assays.

`Cc1c(C)n(C)c2ccc(C(=O)NCCCN3CCCC3)cc12` gave MEKK2mut PB1 HTS 14, MEKK2wt PB1 HTS 142*, MEKK3 PB1 HTS 102 and Efflux pump inh 0.
O=C(c1ccc(COc2ccccc2Br)o1)N1N=C(C(F)F)CC1(O)C(F)F (stereo not drawn) was read as MEKK2mut PB1 HTS 0, ABCB1 inh 0, MEKK2wt PB1 HTS 110, MEKK3 PB1 HTS 109, Efflux pump inh -1 and ABCG2 inh 7.
CN(CC(=O)Nc1ccccc1Cl)C(=O)CN1C(=O)C2CC=CCC2C1=O (stereo not drawn) was read as Efflux pump inh 0.
`CCOc1ccc(N(CC(=O)Nc2cc(C)ccc2C)S(=O)(=O)c2c(C)[nH]c(=O)[nH]c2=O)cc1` gave MEKK2mut PB1 HTS 8, MEKK2wt PB1 HTS 106, MEKK3 PB1 HTS 113 and Efflux pump inh 0.
`COc1cccc(CNC(=O)C(=O)NCC(c2ccco2)N2CCOCC2)c1` (stereo not drawn) gave MEKK2mut PB1 HTS 15, ABCB1 inh 65*, MEKK2wt PB1 HTS 92, MEKK3 PB1 HTS 108, Efflux pump inh 0, ABCG2 inh 65, ABCB1 single pt 0, ABCG2 confirm 1, IgMXP3 autofluor -0.14 and CCRF autofluor 4.3.
For CC(C)(C)OC(=O)NCc1ccc(NC(=O)c2nc[nH]c2C(=O)NCCCCNC(=O)c2[nH]cnc2C(=O)Nc2ccc(CNC(=O)OC(C)(C)C)cc2)cc1 the results were Efflux pump inh 0.
For C=CCNC(=O)CSc1nc2cc(C(=O)OCC)ccc2n1CC the results were MEKK2mut PB1 HTS 7, ABCB1 inh 1, MEKK2wt PB1 HTS 106, MEKK3 PB1 HTS 107, Efflux pump inh 0 and ABCG2 inh 3.
Screening CCOc1ccc(OCC)c(NC(=O)CN2CCN(c3ccc(C)cc3C)CC2)c1 returned ABCB1 inh 3, Efflux pump inh 0, ABCG2 inh 81*, ABCB1 single pt 11, ABCG2 confirm 32, IgMXP3 autofluor 8.8 and CCRF autofluor -1.8.
`O=C(Nc1cccc(S(=O)(=O)N2CCCCC2)c1)c1ccccn1` gave MEKK2mut PB1 HTS 1, ABCB1 inh 1, MEKK2wt PB1 HTS 103, MEKK3 PB1 HTS 102, Efflux pump inh 0 and ABCG2 inh 3.
COc1ccc(S(=O)(=O)N2CCC(C(=O)NCCCc3ccccc3)CC2)cc1 was read as MEKK2mut PB1 HTS -1, MEKK2wt PB1 HTS 101, MEKK3 PB1 HTS 101 and Efflux pump inh 0.
For COc1cc(/C=C2\COC/C(=C\c3ccc(O)c(OC)c3)C2=O)ccc1O the results were MEKK2mut PB1 HTS 1, MEKK2wt PB1 HTS 98, MEKK3 PB1 HTS 96 and Efflux pump inh 0.
`CCN(Cc1nc2cc(Cl)ccc2c(=O)[nH]1)C(=O)c1cccc(NC(=O)c2cccs2)c1` gave Efflux pump inh 1.
Cc1ccc(C)c(CSC2=NN3CCCC(=O)N=C3S2)c1 was read as MEKK2mut PB1 HTS 11, MEKK2wt PB1 HTS 110, MEKK3 PB1 HTS 119 and Efflux pump inh 0.
O=C(NCc1ccccn1)Nc1ccc(Cl)c(Cl)c1 was read as MEKK2mut PB1 HTS 1, ABCB1 inh 1, MEKK2wt PB1 HTS 103, MEKK3 PB1 HTS 100, Efflux pump inh 0, ABCG2 inh 70, ABCB1 single pt 0, ABCG2 confirm 23, IgMXP3 autofluor -1.3 and CCRF autofluor -2.1.
Screening CCN(CC)c1ccc2cc(-c3nc4ccccc4[nH]3)c(=O)oc2c1 returned MEKK2mut PB1 HTS 5, ABCB1 inh 39, MEKK2wt PB1 HTS 69, MEKK3 PB1 HTS 95, Efflux pump inh 0, ABCG2 inh 65, ABCB1 single pt -129, ABCG2 confirm -15, IgMXP3 autofluor 122* and CCRF autofluor 296*.
O=C(NC(=S)NCCCN1CCOCC1)c1cccc2ccccc12 was read as MEKK2mut PB1 HTS 0, ABCB1 inh 0, MEKK2wt PB1 HTS 102, MEKK3 PB1 HTS 104, Efflux pump inh 0 and ABCG2 inh 0.
CC(C)N1CCc2c(sc(NC(=O)c3ccc4ccccc4c3)c2C(N)=O)C1 was read as MEKK2mut PB1 HTS 14, MEKK2wt PB1 HTS 134*, MEKK3 PB1 HTS 103 and Efflux pump inh 0.
O=C(NCCNc1ccc([N+](=O)[O-])cc1)c1cccs1 was read as MEKK2mut PB1 HTS 10, MEKK2wt PB1 HTS 111, MEKK3 PB1 HTS 104 and Efflux pump inh 0.
